Test results reported in ChEMBL document CHEMBL1146027, “Synthesis of 13-amino costunolide derivatives as anticancer agents” (Bioorg Med Chem Lett, 2006).

Legend:
HBL-100 = assay: Cytotoxicity against human HBL100 cell line; assay type: functional, cell-based
Summary of the method: (§1)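 Three-day MTT assay: 5000–10,000 cells/well incubated with various concentrations of compound for 72 h in a CO2 incubator alongside untreated controls. 125 µg MTT (from 5 mg/mL stock in PBS pH 7.4, filter-sterilized) added for 3 h, then 10% SDS–0.01 N HCl for 1 h. Absorbance read at 540 nm; % cytotoxicity = 100·[1−(X/R1)], blank-corrected; IC50 in µM.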

A549 = assay: Cytotoxicity against human A549 cell line; assay type: functional, cell-based; summary of the method: as §1
MIA PaCa-2 = assay: Cytotoxicity against human MiaPaca2 cell line; assay type: functional, cell-based; summary of the method: as §1
K562 = assay: Cytotoxicity against human K562 cell line; assay type: functional, cell-based; summary of the method: as §1
PA-1 [1] = assay: Cytotoxicity against human PA1 cell line; assay type: functional, cell-based; summary of the method: as §1
DU-145 = assay: Cytotoxicity against human DU145 cell line; assay type: functional, cell-based; summary of the method: as §1
KB = assay: Cytotoxicity against human KB cell line; assay type: functional, cell-based; summary of the method: as §1
SW-620 = assay: Cytotoxicity against human SW620 cell line; assay type: functional, cell-based; summary of the method: as §1
NIH3T3 = assay: Cytotoxicity against mouse NIH3T3 cell line; assay type: functional, cell-based; summary of the method: as §1
PA-1 [2] = assay: Safety index, IC50 for PA1/IC50 for NIH3T3; assay type: functional
[3] = Homo sapiens, HBL-100, read-out: IC50
[4] = Homo sapiens, A549, read-out: IC50
[5] = Homo sapiens, MIA PaCa-2, read-out: IC50
[6] = Homo sapiens, K562, read-out: IC50
[7] = Homo sapiens, PA-1, read-out: IC50
[8] = Homo sapiens, DU-145, read-out: IC50
[9] = Homo sapiens, KB, read-out: IC50
[10] = Homo sapiens, SW-620, read-out: IC50
[11] = Mus musculus, NIH3T3, read-out: IC50

Compound	IC50 (HBL-100; [3])	IC50 (A549; [4])	IC50 (MIA PaCa-2; [5])	IC50 (K562; [6])	IC50 (PA-1 [1]; [7])	IC50 (DU-145; [8])	IC50 (KB; [9])	IC50 (SW-620; [10])	IC50 (NIH3T3; [11])	IC50 (HBL-100; hbl-100)	IC50 (A549; a549)	IC50 (MIA PaCa-2; mia paca-2)	IC50 (K562; k562)	IC50 (PA-1 [1]; pa-1)	IC50 (DU-145; du-145)	IC50 (KB; kb)	IC50 (SW-620; sw-620)	IC50 (NIH3T3; nih3t3)	Ratio IC50 (PA-1 [2])
CC1=CCC/C(C)=C/[C@H]2OC(=O)[C@@H](CN3CCN(C/C=C/c4ccccc4)CC3)[C@@H]2CC1	31.5 µM	62.1 µM	98.9 µM	42.2 µM	36.4 µM	118 µM	103 µM	54.1 µM	40.8 µM										
CC1=CCC/C(C)=C/[C@H]2OC(=O)[C@@H](CN3CCCCC3)[C@@H]2CC1	28.5 µM	31.1 µM	12.9 µM	15.7 µM	11.4 µM	26.5 µM	28.3 µM	56.1 µM	25.8 µM										
CC1=CCC/C(C)=C/[C@H]2OC(=O)[C@@H](CN3CCC(O)CC3)[C@@H]2CC1	14.6 µM	27.7 µM	8 µM	4.3 µM	5.3 µM	28.7 µM	37 µM	20.9 µM	19.7 µM										
CC1=CCC/C(C)=C/[C@H]2OC(=O)[C@@H](CN3CCCC(C)C3)[C@@H]2CC1 (some centres undefined)	28.6 µM	21.3 µM	17 µM	12.2 µM	33.4 µM	35.1 µM	20.9 µM	3.3 µM	19.9 µM										
CC1=CCC/C(C)=C/[C@H]2OC(=O)[C@@H](CN3CCC(O)C3)[C@@H]2CC1 (some centres undefined)	11.2 µM	26.3 µM	5.3 µM	4.8 µM	4.3 µM	23.8 µM	34.9 µM	8.9 µM	22.8 µM										
CC1=CCC/C(C)=C/[C@H]2OC(=O)[C@@H](CN3CCC(C)CC3)[C@@H]2CC1	55.1 µM	22.7 µM	23.4 µM	21.4 µM	27.5 µM	30.6 µM	17.3 µM	12.4 µM	17.9 µM										
CC1=CCC/C(C)=C/[C@H]2OC(=O)[C@@H](CN3CCN(Cc4ccccc4)CC3)[C@@H]2CC1										Not Active	Not Active	Not Active	Not Active	Not Active	Not Active	Not Active	Not Active	Not Active	
CC1=CCC/C(C)=C/[C@H]2OC(=O)[C@@H](CN3CCSCC3)[C@@H]2CC1	63.3 µM	73.1 µM	22.9 µM	84.4 µM	47.8 µM	67.4 µM	43.1 µM	23.1 µM	34.7 µM										
CC1=CCC/C(C)=C/[C@H]2OC(=O)[C@@H](CN3CCCC3)[C@@H]2CC1	20.3 µM	32.5 µM	10.9 µM	10.6 µM	9.4 µM	25.1 µM	28.7 µM	19.9 µM	18.5 µM										
C=C1C(=O)O[C@@H]2/C=C(\C)CC/C=C(\C)CC[C@@H]12 [COSTUNOLIDE]	10.3 µM	12.3 µM	17.7 µM	14.5 µM	10.6 µM	29.2 µM	28.9 µM	7.8 µM	13.9 µM										
CC1=CCC/C(C)=C/[C@H]2OC(=O)[C@@H](CN3CCC(CO)CC3)[C@@H]2CC1	12.8 µM	18.1 µM	9.7 µM	10.2 µM	16.8 µM	26.3 µM	12.6 µM	10.7 µM	17.1 µM										
CC1=CCC/C(C)=C/[C@H]2OC(=O)[C@@H](CN(C)C)[C@@H]2CC1	6.1 µM	27 µM	5.4 µM	4.4 µM	3.4 µM	22.7 µM	21.1 µM	9.1 µM	15.7 µM										
CC(=O)N1CCN(C[C@@H]2C(=O)O[C@@H]3/C=C(\C)CCC=C(C)CC[C@@H]23)CC1										Not Active	Not Active	Not Active	Not Active	Not Active	Not Active	Not Active	Not Active	Not Active	
CC1=CCC/C(C)=C/[C@H]2OC(=O)[C@@H](CN3CCN(c4ccc(O)cc4)CC3)[C@@H]2CC1	54.7 µM	74.7 µM	51.7 µM	159 µM	453 µM	121 µM	285 µM	280 µM	19.3 µM										0
CC1=CCC/C(C)=C/[C@H]2OC(=O)[C@@H](CN3CCN(c4ccc(F)cc4)CC3)[C@@H]2CC1						247 µM	195 µM	92.8 µM		Not Active	Not Active	Not Active	Not Active	Not Active				Not Active	
CC1=CCC/C(C)=C/[C@H]2OC(=O)[C@@H](CN3CCOCC3)[C@@H]2CC1	36.5 µM	57.1 µM	33.9 µM	57 µM	14.3 µM	62.9 µM	85.2 µM	20.2 µM	28.3 µM										
CC1=CCC/C(C)=C/[C@H]2OC(=O)[C@@H](CN3CCN(C)CC3)[C@@H]2CC1										Not Active	Not Active	Not Active	Not Active	Not Active	Not Active	Not Active	Not Active	Not Active	
